For one assay, the system named is BMDM. In words: Induction of PARP cleavage in mouse BMDM cells at 50 uM after 90 mins by Western blot analysis. It counts as cell-based. A digest of the protocol:
(§1)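 Primary bone marrow-derived macrophages exposed to alkynyl AHL analogue at 50 μM for 90 minutes. Cell extracts were probed by Western blot for p38 phosphorylation, eIF2α phosphorylation and PARP cleavage.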
For orientation: A western blot detects proteins with antibodies after separation by electrophoresis.

Assay [1] addresses Eukaryotic translation initiation factor 2 subunit 1 (Mus musculus) (UniProt Q6ZWX6). Put plainly: Induction of phosphorylation of eIF2alpha in mouse BMDM cells at 50 uM after 90 mins by Western blot analysis. It counts as cell-based. A digest of the protocol: as §1
Assay [2] addresses MAP kinase p38 (Mus musculus) (UniProt P47811+O08911+Q9WUI1+Q9Z1B7). In words: Induction of phosphorylation of p38 in mouse BMDM cells at 50 uM after 90 mins by Western blot analysis. It counts as cell-based. The essentials:
as §1

Another assay deals with Pseudomonas aeruginosa. Put plainly: Induction of quorum sensing activity in lasI/rhlI-deleted Pseudomonas aeruginosa PAO-JP2 expressing plasmid pKD201 containing a LasI reporter coupled to the luxCDABE assessed as relative luminescence units normalized with respect to cell viability at 1 uM after 4 hrs by autoinducer activity assay. A digest of the protocol:
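Autoinducer assay in P. aeruginosa luminescence reporter strain PAO-JP2, a PAO1 lasI/rhlI double mutant carrying luxABCDE.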

Calls of active or inactive are those of the source. The rule behind the calls is not given here.

Eukaryotic translation initiation factor 2 subunit 1 (Mus musculus), sequence (Q6ZWX6 whole entry): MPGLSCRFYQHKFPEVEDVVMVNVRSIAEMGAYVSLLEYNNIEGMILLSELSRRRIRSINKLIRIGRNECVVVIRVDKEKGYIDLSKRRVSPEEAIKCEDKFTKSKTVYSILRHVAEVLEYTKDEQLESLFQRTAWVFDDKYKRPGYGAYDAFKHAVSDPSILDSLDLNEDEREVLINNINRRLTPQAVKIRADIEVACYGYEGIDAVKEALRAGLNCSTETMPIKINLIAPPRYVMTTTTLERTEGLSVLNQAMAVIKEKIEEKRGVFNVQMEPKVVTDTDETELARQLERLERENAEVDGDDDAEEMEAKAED

Take `[N-]=[N+]=NCCCCCCCCCC(=O)CC(=O)N[C@H]1CCOC1=O`: the outcome (with BMDM; in assay [1]; in assay [2]) was Active. Moreover, the outcome in the assay on Pseudomonas aeruginosa was inactive.
As to `C#CCCCCCCCCC(=O)CC(=O)N[C@H]1CCOC1=O`, the outcome (in the assay on BMDM; in assay [1]; in assay [2]; with Pseudomonas aeruginosa) was Active.
For `CCCCCCCCCC(=O)CC(=O)N[C@H]1CCOC1=O`, the result (in the assay on BMDM; in assay [1]; in assay [2]; in the assay on Pseudomonas aeruginosa) was Active.
Take `[N-]=[N+]=NCCCCCCCCCC(=O)CC(=O)N[C@@H]1CCOC1=O`: the outcome (with BMDM; in assay [1]; in assay [2]; in the assay with Pseudomonas aeruginosa) was inactive.
With `C#CCCCCC(=O)CC(=O)N[C@H]1CCOC1=O`, the result (in the assay with BMDM; in assay [1]; in assay [2]; in the assay with Pseudomonas aeruginosa) was inactive.

These data come from ChEMBL document CHEMBL1770139, “Synthesis of 'clickable' acylhomoserine lactone quorum sensing probes: unanticipated effects on mammalian cell activation” (Bioorg Med Chem Lett, 2011).
